The source made the active and inactive calls. The rule behind the calls is not given here.
Columns and labels:
Assay type in all cases: functional
[1] = tested on: Leishmania donovani; assay: Antileishmanial activity against Leishmania donovani MHOM/IN/Dd8 promastigotes assessed as inhibition of parasitic growth at 5 ug/ml after 72 hrs by luciferase activity-based luminescence assay
Procedure, shortened: (§1)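 Late-log luciferase-transfected L. donovani promastigotes (kept at 25 ± 1 °C in medium 199 + 10% FCS under G418) seeded at 5 × 10⁵ per well in medium 199; exposed 72 h to serial dilutions of compound in DMSO, with parallel DMSO dilutions as controls. Aliquot mixed 1:1 with Steady-Glo reagent; luminescence read as RLU and growth inhibition derived from luciferase signal.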

[2] = tested on: Leishmania donovani; assay: Antileishmanial activity against Leishmania donovani MHOM/IN/Dd8 amastigotes infected in mouse J774A.1 cells assessed as inhibition of parasitic growth at 5 ug/ml after 24 hrs by luciferase activity-based luminescence assay; details: for Percent inhibition of intracellular amastigote growth at 5 µg/mL: J774.A1, 24 h, read-out: INH
Procedure, shortened: (§2)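 Macrophages seeded 5 × 10⁴ per well in RPMI-1640 + 10% FCS, 37 °C, CO₂; after 24 h infected with stationary-phase luciferase-expressing promastigotes (2.5 × 10⁵ per well) that transform to amastigotes. Medium replaced with compound in complete medium, incubated 37 °C for 24 h or more; then PBS added, mixed 1:1 with Steady-Glo, shaken 1–2 min, luminescence read to give growth inhibition.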

[3] = tested on: Leishmania donovani; assay: Antileishmanial activity against Leishmania donovani MHOM/IN/Dd8 promastigotes assessed as inhibition of parasitic growth at 2 ug/ml after 72 hrs by luciferase activity-based luminescence assay; procedure, shortened: as §1
[4] = tested on: Leishmania donovani; assay: Antileishmanial activity against Leishmania donovani MHOM/IN/Dd8 amastigotes infected in mouse J774A.1 cells assessed as inhibition of parasitic growth at 2 ug/ml after 24 hrs by luciferase activity-based luminescence assay; details: for percent inhibition of intracellular amastigote growth at 2 µg/mL: J774.A1, 24 h, read-out: INH; procedure, shortened: as §2

`CC1=CCCC(C)(C)C1CCC(=O)/C=C/c1cccc([N+](=O)[O-])c1` (configuration not stated) was tested, and the inhibition at 5 µg/mL [1] was 99%, the Percent inhibition of intracellular amastigote growth at 5 µg/mL [2] was 65% and the inhibition at 2 µg/mL [3] was 98%.

In the case of `CC1=CCCC(C)(C)C1CCC(=O)/C=C/c1ccc([N+](=O)[O-])cc1` (configuration not stated), the inhibition at 5 µg/mL [1] is reported as 99%, the Percent inhibition of intracellular amastigote growth at 5 µg/mL [2] is reported as 80% and the percent inhibition of intracellular amastigote growth at 2 µg/mL [4] is reported as 74%. It also gave an inhibition at 2 µg/mL [3] of 95%.

Work on `COc1ccc(/C=C/C(=O)CCC2C(C)=CCCC2(C)C)cc1OC` (configuration not stated) yielded an inhibition at 5 µg/mL [1] of 100%, a Percent inhibition of intracellular amastigote growth at 5 µg/mL [2] of 95% and a percent inhibition of intracellular amastigote growth at 2 µg/mL [4] of 79%. The inhibition at 2 µg/mL [3] was 100%.

With `CC1=CCCC(C)(C)C1CCC(=O)/C=C/c1ccc(O)cc1` (configuration not stated) the inhibition at 5 µg/mL [1] was 100%, the Activity [2] was “inactive” and the Activity [4] was “inactive”. For the same molecule, the inhibition at 2 µg/mL [3] was 76%.

`CC1=CCCC(C)(C)C1CCC(=O)/C=C/c1ccccc1[N+](=O)[O-]` (configuration not stated) was tested, and the inhibition at 5 µg/mL [1] was 53%, the Activity [2] was “inactive” and the Activity [4] was “inactive”. It also gave an inhibition at 2 µg/mL [3] of 34%.

With `COc1ccc(/C=C/C(=O)CCC2C(C)=CCCC2(C)C)cc1` (configuration not stated) the inhibition at 5 µg/mL [1] was 98%, the Percent inhibition of intracellular amastigote growth at 5 µg/mL [2] was 81% and the percent inhibition of intracellular amastigote growth at 2 µg/mL [4] was 40%. For the same molecule, the inhibition at 2 µg/mL [3] was 98%.

`CC1=CCCC(C)(C)C1CCC(=O)/C=C/c1cccnc1` (configuration not stated) gave an inhibition at 5 µg/mL [1] of 100%, a Percent inhibition of intracellular amastigote growth at 5 µg/mL [2] of 92% and a percent inhibition of intracellular amastigote growth at 2 µg/mL [4] of 33%. The inhibition at 2 µg/mL [3] was 100%.

`CC1=CCCC(C)(C)C1CCC(=O)/C=C/c1ccc(CO)o1` (configuration not stated) was tested, and the inhibition at 5 µg/mL [1] was 93%, the Activity [2] was “inactive” and the Activity [4] was “inactive”. The inhibition at 2 µg/mL [3] was 65%.

Molecule `CC1=CCCC(C)(C)C1CCC(=O)/C=C/c1ccc(Cl)cc1` (configuration not stated) has an inhibition at 5 µg/mL [1] of 100%, a Percent inhibition of intracellular amastigote growth at 5 µg/mL [2] of 93% and a percent inhibition of intracellular amastigote growth at 2 µg/mL [4] of 88%. It also gave an inhibition at 2 µg/mL [3] of 100%.

`CC1=CCCC(C)(C)C1CCC(=O)/C=C/c1ccc(OCc2ccccc2)cc1` (configuration not stated) was tested, and the inhibition at 5 µg/mL [1] was 100%, the Activity [2] was “inactive” and the inhibition at 2 µg/mL [3] was 61%.

`COc1cc(/C=C/C(=O)CCC2C(C)=CCCC2(C)C)cc(OC)c1OC` (configuration not stated) was tested, and the inhibition at 5 µg/mL [1] was 90%, the Activity [2] was “inactive” and the Activity [4] was “inactive”. It also gave an inhibition at 2 µg/mL [3] of 50%.

Source: ChEMBL document CHEMBL1154441, “Chemotherapy of leishmaniasis part-VIII: synthesis and bioevaluation of novel chalcones” (2008)
